Many of the other results were omitted from the sample, so hits are more common in it than they were.
Lmaj promast: reduces viability of Leishmania major promastigotes | hit rate 9% among 200,000 | AID 1063 | resazurin fluorescence viability | inhibition, % at 10 µM;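 further: promastigotes grown with compound for 44 hours at 28 °C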
T cruzi repl: blocks replication of Trypanosoma cruzi | T. cruzi beta-gal in NIH3T3, luminescence, 90 h | hit rate 1.4% among 300,000 | inhibition, % (no concentration beside the values) | AID 1885;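 active means mean inhibition across valid replicates above about 55%, limit read from the data; inconclusive means mean below that limit but half or more replicates reach it; inactive means mean below it, under half of replicates reach it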;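 further: signal also drops with host cell toxicity which is not excluded here; higher percent means less beta-gal luminescence so fewer parasites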
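Assay system: NIH/3T3 host cells with β-galactosidase reporter T. cruzi; input: 5,000 host fibroblasts per well; compound: single 50 nL compound addition per well in DMSO; timing: ≥90 h infection period, 3 h prior cell attachment; measured by: GalScreen β-gal luminescence, detergent lysis, 60 min; evaluation: percent inhibition of parasite-derived β-gal signal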
NALP1 inh: blocks the NALP1 inflammasome reconstituted in yeast; S. cerevisiae NALP1/ASC/caspase-1 growth, X-gal OD620, 72 h; inhibition, % at 10 µM; hit rate 0.61% among 280,000; AID 2071; in the data active means inhibition mostly above about 24%, no sharp cut-off; inactive means mostly below about 32%
NLRP3 yeast inh: blocks the NALP3 inflammasome reconstituted in yeast | Yeast reconstituted NLRP3/ASC/caspase-1, beta-gal luminescence, 24 h | inhibition, % at 10 µM | hit rate 0.39% among 330,000 | AID 2825;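 active means inhibition of 50% or more; inactive means inhibition below 50%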
PolyA inhibitor: blocks polyadenylation in yeast reporter cells; S. cerevisiae SKY197-pL101 polyadenylation reporter, beta-gal luminescence; efflux-impaired pdr1/pdr3 knockout yeast; score 100 = 6 SD above DMSO; activity score, % at 12 µM; hit rate 0.02% among 300,000; AID 1875;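 active means lowest replicate activity score at least 50, where 100 means six control SD above control mean; inconclusive means lowest score under 50 but half or more replicates reach 50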;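 further: yeast exposed to compound for 9 h at 30 °C; higher score means more reporter readthrough which indicates perturbed polyadenylation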
Calb FLC: C. albicans growth modulation with fluconazole; C. albicans CaCi-2 + fluconazole, Alamar Blue growth, 48 h; growth inhibition, % (test concentration not listed); hit rate 0.57% among 300,000; AID 1979;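 active means growth inhibition above about 58% in most replicates, limit read from the data, passing the limit was not always enough; inconclusive means exactly half the replicates above a set limit; inactive means most replicates below a set limit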;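 further: all wells also contain fluconazole at 8 µg/ml as a sub-toxic cotreatment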
NALP3 yeast conf: confirmation of NALP3 inhibitors in yeast | shares compounds with NLRP3 yeast inh | inhibition, % at 10 µM | yeast expressing human NALP3, luminescence | AID 435006 | hit rate 81% among 1,300; in the data active means inhibition above about 48%
Casp1 ASC ctr: active in yeast caspase-1-ASC counter-screen for NALP3 inhibitors. yeast expressing Caspase-1-ASC, luminescence counter screen. shares compounds with NLRP3 yeast inh. inhibition, % at 10 µM. hit rate 66% among 1,000
NALP3 yeast rt: yeast NALP3 inhibition, confirmed on retest | shares compounds with NLRP3 yeast inh | hit rate 53% among 1,000 | yeast expressing human NALP3, luminescence read-out | inhibition, % at 10 µM
Large screens that a line does not name were inactive (follow-up assays come after a bar, where shown). Unless noted, no stated cut-off is given here; in the data, active means inhibition above about 50%; inactive means the rest.

Cc1ccc(NC(=O)CN(C)C(=O)c2ccc(NS(=O)(=O)c3ccc4[nH]c(=O)[nH]c4c3)cc2)cc1	none (no result: Lmaj promast, T cruzi repl, NALP1 inh, PolyA inhibitor, Calb FLC)
O=C(N/N=C/C(Cl)=C\c1ccccc1)c1cccs1	NLRP3 yeast inh 60 (no result: Lmaj promast) | NALP3 yeast conf 69
CC(C)(C)c1ccc(OCCON2C(=O)CCC2=O)c(Cl)c1	none
Cc1ccc(S(=O)(=O)CC(=O)NC(C)(C)C)cc1	none
CCOc1ccc(C(=O)NCCc2cnc[nH]2)cc1	none (no result: Lmaj promast)
N#Cc1ccc(NC(=O)Nc2ccc(Cl)cc2)cc1	T cruzi repl 71, NALP1 inh 71, NLRP3 yeast inh 72 | NALP3 yeast conf 57 | Casp1 ASC ctr inactive | NALP3 yeast rt 60
O=C(OCc1nnc(-c2ccccc2Br)o1)c1ccco1	none (no result: Lmaj promast, T cruzi repl, NALP1 inh, PolyA inhibitor, Calb FLC)
Cn1cccc1-c1nc2ccccc2n1Cc1ccccc1	none | NALP3 yeast conf inactive
O=C(NCCCN1CCOCC1)c1c(O)c2cc(Br)cc(Br)c2[nH]c1=O	NLRP3 yeast inh 63 (no result: T cruzi repl, PolyA inhibitor, Calb FLC) | NALP3 yeast conf 81 | Casp1 ASC ctr inactive | NALP3 yeast rt inactive
Cc1ccc(NC(=O)CN(c2cc(C)cc(C)c2)S(=O)(=O)c2c(C)noc2C)nc1	none
O=C(O)c1ccc(N=Nc2c(O)ccc3ncccc23)cc1	NLRP3 yeast inh 55, Calb FLC inconclusive (no result: Lmaj promast) | NALP3 yeast conf 82 | Casp1 ASC ctr 54 | NALP3 yeast rt 53
CNC(=O)CN(c1ccc(C23CC4CC(CC(C4)C2)C3)cc1)S(C)(=O)=O	Calb FLC inconclusive
CCOC(=O)c1cccc(NC(=O)c2cccs2)c1	NLRP3 yeast inh 61 | NALP3 yeast conf 79 | Casp1 ASC ctr 51 | NALP3 yeast rt 53
COc1cc(C)ccc1OCCOc1ccccc1Cl	NLRP3 yeast inh 51 | NALP3 yeast conf 49 | Casp1 ASC ctr inactive | NALP3 yeast rt inactive
O=C(Nc1nsc(-c2ccccc2)n1)c1cccs1	NLRP3 yeast inh 54 (no result: NALP1 inh) | NALP3 yeast conf 65 | Casp1 ASC ctr inactive | NALP3 yeast rt inactive
CC1CC1C(=O)Nc1ccc(-c2ccccc2)cc1 (stereo unspecified)	Lmaj promast 51, NLRP3 yeast inh 51, Calb FLC inconclusive | NALP3 yeast conf 64
O=[N+]([O-])c1cccnc1S(=O)(=O)c1ccccc1	T cruzi repl 68, NLRP3 yeast inh 58, Calb FLC 92 (no result: Lmaj promast) | NALP3 yeast conf 63 | Casp1 ASC ctr 50 | NALP3 yeast rt inactive
COC(=O)c1c(NC(=O)c2cccnc2Cl)sc(C(=O)N(C)C)c1C	none
Cc1cccc(N2CCN(CC(O)COc3ccccc3Cl)CC2)c1 (stereo unspecified)	NLRP3 yeast inh 50 (no result: Lmaj promast) | NALP3 yeast conf 64 | Casp1 ASC ctr inactive | NALP3 yeast rt inactive
O=C(COc1ccc(Br)cc1Cl)NC1CCCCC1	NLRP3 yeast inh 53 | NALP3 yeast conf inactive
COc1cccc(CNS(=O)(=O)c2ccc3c(c2)oc(=O)n3C)c1	none (no result: Lmaj promast)
C=CCc1ccc(OCCn2nnc3ccccc32)c(OC)c1	NLRP3 yeast inh 53.1 (no result: Lmaj promast) | NALP3 yeast conf 63.2 | Casp1 ASC ctr 50.2 | NALP3 yeast rt inactive
COc1c(C)cc(S(=O)(=O)NCCN2CCOCC2)c(C)c1C	none (no result: Lmaj promast)
O=C(Nc1nc2c(s1)CCCC2)c1cccs1	NLRP3 yeast inh 50 (no result: T cruzi repl, PolyA inhibitor, Calb FLC) | NALP3 yeast conf 55 | Casp1 ASC ctr 88 | NALP3 yeast rt 72
COc1ccc(OC)c(C2C(C(=O)N(C)C)=C(C)Nc3nc4ccccc4n32)c1 (stereo unspecified)	none
CCc1ccc(S(=O)(=O)/N=C2\C=C(Nc3ccc(C(=O)O)cc3)C(=O)c3ccccc32)cc1	none (no result: Lmaj promast)
CN(C)c1ccc(C(=O)/C=C/c2ccccc2)cc1	NLRP3 yeast inh 52.5 | NALP3 yeast conf 72.2 | Casp1 ASC ctr inactive | NALP3 yeast rt inactive
O=C1Nc2ccccc2S/C1=C/c1cccs1	NLRP3 yeast inh 65 (no result: Lmaj promast, NALP1 inh) | NALP3 yeast conf inactive
Cc1csc(C(=O)O)c1NC(=O)c1ccc(F)cc1	none (no result: Lmaj promast)

Screens as filed in PubChem.
